“Also recorded” adds a separate entry of the source. Read-outs that look alike come from different tables or passages of the source. Each block holds one molecule with its values, some of them ahead of it.
What was measured:
[1] = system: formalin-induced nociceptive behavior; experiment: Formalin test; type: in vivo; conditions: mice; for effect of the combination of 28 and 31 in formalin test: 28 1 mg/kg ip + 31 1 mg/kg ip
hA1AR = target: T1, hA1AR (Homo sapiens, UniProt P30542); conditions: cited from earlier work
T1 sequence (P30542 1-326): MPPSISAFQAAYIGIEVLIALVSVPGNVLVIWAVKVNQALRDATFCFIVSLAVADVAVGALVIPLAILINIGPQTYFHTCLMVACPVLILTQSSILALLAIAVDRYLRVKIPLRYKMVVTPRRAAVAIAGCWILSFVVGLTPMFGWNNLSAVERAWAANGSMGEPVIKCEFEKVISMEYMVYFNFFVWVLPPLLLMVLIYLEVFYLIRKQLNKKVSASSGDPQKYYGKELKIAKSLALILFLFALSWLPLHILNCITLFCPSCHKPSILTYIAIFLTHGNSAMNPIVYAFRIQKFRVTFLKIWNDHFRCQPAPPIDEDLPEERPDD

mouse A1AR = conditions: cited from earlier work
[2] = system: formalin-induced nociceptive behavior; conditions: cited from earlier work; for effect on second phase of formalin test in presence of A1AR antagonist 29: with 29 (DPCPX) 3 mg/kg ip
A2B ARs [3] = target: T2, A2B ARs (Homo sapiens, UniProt P29275); experiment: Stimulation of adenylyl cyclase activity; type: biochemical
T2 sequence (P29275 1-332): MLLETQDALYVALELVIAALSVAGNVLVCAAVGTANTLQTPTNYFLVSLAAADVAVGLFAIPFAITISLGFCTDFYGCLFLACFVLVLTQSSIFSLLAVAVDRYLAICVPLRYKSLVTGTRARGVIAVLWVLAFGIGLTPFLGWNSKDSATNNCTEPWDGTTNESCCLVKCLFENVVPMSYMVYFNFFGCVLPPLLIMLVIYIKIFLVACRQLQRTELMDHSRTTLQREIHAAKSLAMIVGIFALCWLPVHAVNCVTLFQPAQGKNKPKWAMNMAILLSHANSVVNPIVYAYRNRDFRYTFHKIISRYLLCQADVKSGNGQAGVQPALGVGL
Outline: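 Crude membranes came from CHO cells stably transfected with human A2B receptor, from a single high-speed spin. They were resuspended in 50 mM Tris/HCl, pH 7.4, and used immediately. Stimulation of adenylyl cyclase activity gave agonist EC50. […] Values are geometric means with 95% confidence intervals (n ≥ 3).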

A2B ARs [4] = target: T2, A2B ARs; conditions: hA2B; ref Petrelli et al.[7]; cited from earlier work
hA2A receptor = hA2A receptor (Homo sapiens, UniProt P29274); conditions: ref Petrelli et al.[7]; cited from earlier work
hA2A receptor, sequence (P29274 whole entry): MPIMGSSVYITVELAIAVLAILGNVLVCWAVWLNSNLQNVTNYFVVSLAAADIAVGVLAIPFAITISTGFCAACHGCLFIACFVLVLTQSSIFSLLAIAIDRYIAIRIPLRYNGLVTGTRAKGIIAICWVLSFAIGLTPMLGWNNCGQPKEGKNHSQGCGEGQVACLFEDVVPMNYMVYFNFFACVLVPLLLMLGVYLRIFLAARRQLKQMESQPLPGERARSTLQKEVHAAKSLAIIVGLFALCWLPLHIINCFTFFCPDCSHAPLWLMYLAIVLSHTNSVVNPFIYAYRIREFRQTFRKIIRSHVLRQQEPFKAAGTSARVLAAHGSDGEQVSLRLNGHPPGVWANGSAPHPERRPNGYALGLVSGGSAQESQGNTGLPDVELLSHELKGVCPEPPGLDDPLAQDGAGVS

SMILES: O[C@@H]1[C@H](O)[C@@H](CCl)O[C@H]1n1cnc2c(NC3C[C@@H]4CC[C@@H]3C4)ncnc21 (mixture of isomers) [Compound 28, 5′-chloro-5′-deoxy-N^6-(±)-endo-norborn-2-yl)adenosine]
- effect of the combination of 28 and 31 in formalin test [1]: showed greater effects when combined in reducing both the first and the second phases of formalin test
- selectivity hA1AR vs hA3AR (hA1AR): ~ 2600 fold
- selectivity mouse A1AR vs A3AR (mouse A1AR): ~ 10 000 fold
- effect on second phase of formalin-induced hyperalgesia ([2]; 1–2 mg/kg ip): inhibited the second phase of formalin-induced hyperalgesia in a dose-dependent manner
- effect on second phase of formalin test in presence of A1AR antagonist 29 [2]: blocked

- functional behaviour at hA2B receptor (A2B ARs [3]): partial A2BAR agonists
SMILES: CCn1nnc([C@H]2O[C@@H](n3cnc4c(NC5CC5)ncnc43)C(O)C2O)n1 (stereo in doubt) [Compound 1, (2R,3S,4R,5R)-2-(6-(Cyclopropylamino)-9H-purin-9-yl)-5-(2-ethyl-2H-tetrazol-5-yl)tetrahydrofuran-3,4-diol]

- functional behaviour at hA2B receptor (A2B ARs [3]): partial A2BAR agonists
SMILES: CCn1nnc([C@H]2O[C@@H](n3cnc4c(NCC5CC5)ncnc43)C(O)C2O)n1 (stereo in doubt) [Compound 3, (2R,3S,4R,5R)-2-(6-((Cyclopropylmethyl)amino)-9H-purin-9-yl)-5-(2-ethyl-2H-tetrazol-5-yl)tetrahydrofuran-3,4-diol]

- functional behaviour at hA2B receptor (A2B ARs [3]): partial A2BAR agonists
SMILES: CCn1nnc([C@H]2O[C@@H](n3cnc4c(NCc5cccc(F)c5)ncnc43)C(O)C2O)n1 (stereo in doubt) [Compound 9, (2R,3R,4S,5R)-2-(2-Ethyl-2H-tetrazol-5-yl)-5-(6-((3-fluorobenzyl)amino)-9H-purin-9-yl)tetrahydrofuran-3,4-diol]

SMILES: CCn1nnc([C@H]2O[C@@H](n3cnc4c(NCc5cccc(Cl)c5)ncnc43)C(O)C2O)n1 (stereo in doubt) [Compound 11, (2R,3S,4R,5R)-2-(6-((3-Chlorobenzyl)amino)-9H-purin-9-yl)-5-(2-ethyl-2H-tetrazol-5-yl)tetrahydrofuran-3,4-diol]
- effect on formalin-induced nociceptive behavior ([1]; 0.5–1.0 mg/kg ip, 10 min before formalin, P < 0.005): reduced the late nociceptive behavior induced by formalin in a dose-dependent manner

SMILES: CCn1nnc([C@H]2O[C@@H](n3cnc4c(NC)nc(Cl)nc43)[C@H](O)[C@@H]2O)n1 [Compound 23]
- efficacy (pag, partial agonist % efficacy) A2B (A2B ARs [4]): 75%

SMILES: CCn1nnc([C@H]2O[C@@H](n3cnc4c(NCc5cccc(I)c5)nc(Cl)nc43)[C@H](O)[C@@H]2O)n1 [Compound 26]
- effect on formalin-induced nociceptive behavior ([1]; highest dose tested 1 mg/kg ip, 10 min before formalin): inactive
- efficacy (pag, partial agonist % efficacy) A2B (A2B ARs [4]): 76%
- efficacy (pag, partial agonist % efficacy) A2A (hA2A receptor): 75%

SMILES: C[C@@]1(O)[C@H](O)[C@@H](CO)O[C@H]1n1cnc2c(NC3CCCC3)nc(Cl)nc21 [Compound 27, 2-chloro-2′-C-methyl-N^6-cyclopentyladenosine]
- effect on second phase of formalin-induced hyperalgesia ([2]; 2.5–5 mg/kg ip): inhibited the second phase of formalin-induced hyperalgesia in a dose-dependent manner
- effect on second phase of formalin test in presence of A1AR antagonist 29 [2]: blocked

SMILES: CNC(=O)[C@H]1O[C@@H](n2cnc3c(NCc4cccc(I)c4)nc(Cl)nc32)[C@H](O)[C@@H]1O [Compound 31, 2-chloro-N^6-(3-iodobenzyl)-5′-N-methylcarboxamidoadenosine]
- effect of the combination of 22 and 31 in formalin test ([1]; 22 0.3 mg/kg ip + 31 1 mg/kg ip, 10 min before formalin, P < 0.005): completely erased the second phase and reduced the first phase of formalin-induced nociceptive behavior; also recorded: reduced completely the nocifensive behavior in both the first and the second phases of formalin test
- effect of the combination of 28 and 31 in formalin test [1]: showed greater effects when combined in reducing both the first and the second phases of formalin test
